Converted amounts (≈) assume the structure as drawn.

As usually defined, the IC50 is the concentration needed to halve the response being measured.

Experiment [1] is described as follows: Superoxide scavenging activity by chemiluminescence assay. In outline: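 Cell-free xanthine oxidase system in PBS pH 7.4 with a serial dilution of sample. Added hypoxanthine (final 1 mM), lucigenin (0.1 mM), and either buffer or SOD (10 U/mL); started with xanthine oxidase (10 mU/mL). Chemiluminescence read each minute for 15 min. Activity taken from the SOD-inhibitable signal. Uric acid formation at 290 nm checked for direct xanthine oxidase effects.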

The nature of experiment [2]: Inhibition of luminol-induced chemiluminescence of reactive oxygen metabolites in opsonized zymosan-induced human PMNC by chemiluminescence assay. The class given is functional. The essentials:
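PMNs from buffy coats of healthy volunteers, isolated on Ficoll-Hypaque and suspended in HBSS. Cells were mixed with a dilution range of sample plus luminol (0.1 mM), then activated with human-serum-opsonized zymosan (0.8 mg/mL). Luminescence read every 2 min over 30 min. Inhibition calculated from maximum peak levels against a control of cells, luminol and buffer.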

The target of experiment [3] is T1, Estrogen receptor (Homo sapiens) (UniProt P03372).
T1 sequence (whole entry): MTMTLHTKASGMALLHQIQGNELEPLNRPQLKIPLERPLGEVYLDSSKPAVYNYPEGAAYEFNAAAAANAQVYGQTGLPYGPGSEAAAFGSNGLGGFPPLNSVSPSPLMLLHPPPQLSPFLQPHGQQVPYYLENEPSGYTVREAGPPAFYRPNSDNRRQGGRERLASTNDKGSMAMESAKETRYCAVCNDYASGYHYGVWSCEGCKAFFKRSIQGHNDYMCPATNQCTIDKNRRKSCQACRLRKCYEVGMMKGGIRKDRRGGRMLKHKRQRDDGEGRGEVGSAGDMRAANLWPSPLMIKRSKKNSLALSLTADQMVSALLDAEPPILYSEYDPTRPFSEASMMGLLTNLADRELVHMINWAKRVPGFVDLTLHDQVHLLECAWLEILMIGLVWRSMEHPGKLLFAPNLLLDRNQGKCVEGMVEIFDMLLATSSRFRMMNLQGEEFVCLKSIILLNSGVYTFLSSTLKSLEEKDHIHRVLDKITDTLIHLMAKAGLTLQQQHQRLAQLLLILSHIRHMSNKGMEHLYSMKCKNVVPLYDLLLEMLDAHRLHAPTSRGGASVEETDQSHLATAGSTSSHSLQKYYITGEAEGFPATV
As to the kind of experiment: Agonist activity at ERalpha expressed in human HEK293 cells assessed as induction of estrogenic response at 10 to 100 ug/mL by luciferase reporter gene assay relative to 17beta estradiol. The class given is functional, cell-based.

Experiment [4] deals with Estrogen receptor beta (Homo sapiens) (UniProt Q92731). Briefly: Agonist activity at ERbeta expressed in human HEK293 cells assessed as induction of estrogenic response at 10 to 100 ug/mL by luciferase reporter gene assay relative to 17beta estradiol. It is filed as functional, cell-based.
Sequence of Estrogen receptor beta (Homo sapiens) (Q92731 whole entry): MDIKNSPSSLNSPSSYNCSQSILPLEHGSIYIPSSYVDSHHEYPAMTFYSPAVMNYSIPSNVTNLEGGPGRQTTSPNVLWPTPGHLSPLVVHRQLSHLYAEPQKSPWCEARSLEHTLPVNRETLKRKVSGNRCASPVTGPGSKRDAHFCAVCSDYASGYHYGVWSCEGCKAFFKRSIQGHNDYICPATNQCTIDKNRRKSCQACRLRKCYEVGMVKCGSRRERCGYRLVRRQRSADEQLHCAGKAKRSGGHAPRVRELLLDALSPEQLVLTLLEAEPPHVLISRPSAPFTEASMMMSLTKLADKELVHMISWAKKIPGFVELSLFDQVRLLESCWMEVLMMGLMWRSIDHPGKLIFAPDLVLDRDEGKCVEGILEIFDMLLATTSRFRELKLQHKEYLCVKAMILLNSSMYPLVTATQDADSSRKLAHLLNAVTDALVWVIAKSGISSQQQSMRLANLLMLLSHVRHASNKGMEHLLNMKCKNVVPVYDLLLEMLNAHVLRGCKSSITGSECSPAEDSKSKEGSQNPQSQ

`CO[C@]1(CC=C(C)C)C(=O)[C@@](O)(C(=O)/C=C/c2ccccc2)C(=O)C(CC=C(C)C)=C1O` [MICROFOLIAN]: the IC50 in experiment [1] amounted to 3 µg/mL (≈ 6.84 µM); in experiment [2] it was 4 µg/mL.
On to `COc1c(O)c(CC=C(C)C)c(O)c2c1O[C@@H](c1ccccc1)CC2=O`, for which the Activity in experiment [3] and in experiment [4] was 20% throughout.
Turning to `CC1(C)C=Cc2c(c(O)cc3oc(=O)ccc23)O1` [CEDRECOUMARIN A], the figures for the IC50 in experiment [1] and in experiment [2] were 0.2 µg/mL (≈ 0.819 µM) and 13 µg/mL, respectively. For the same compound, the Activity in experiment [3] and in experiment [4] was 20% throughout.
`COc1c(O)c(CC=C(C)C)c2c(c1O)C(=O)C[C@@H](c1ccccc1)O2` [AGRANDOL]: the IC50 in experiment [1] is 3 µg/mL (≈ 8.46 µM); in experiment [2] it was 3.2 µg/mL. The Activity in experiment [3] and in experiment [4] was 20% throughout.

The values are drawn from ChEMBL document CHEMBL1150643, “Bioactive constituents of Cedrelopsis microfoliata” (J Nat Prod, 2002).
